This is an account of results in ChEMBL document CHEMBL1641412, “Synthesis and 11β hydroxysteroid dehydrogenase 1 inhibition of thiazolidine derivatives with an adamantyl group” (Bioorg Med Chem Lett, 2011).

The test system of data set [1] is Mus musculus. Kind of data set: In vivo inhibition of 11beta-HSD1 in C57/BL6 mouse lnguinal fat pad assessed as cortisol product at 40 mg/kg, po after 2 hrs by ELISA. In kind it is functional. The note with it: C57Bl/6, Fat pad. (In general: An ELISA detects its analyte on a solid surface through an enzyme-linked reagent.)
The nature of data set [2]: Clearance in po dosed rat. In kind it is ADME, organism-based. Particulars: in vivo.
In data set [3] the test system is Mus musculus. Description: In vivo inhibition of 11beta-HSD1 in C57Bl/6 mouse liver assessed as cortisol product at 40 mg/kg, po after 2 hrs by ELISA. The note with it: C57Bl/6, 2 h. In kind it is functional.
Another data set concerns the target CYP3A4 (Homo sapiens, UniProt P08684). Kind of data set: Inhibition of CYP3A4 at 10 uM. In kind it is ADME.
The nature of data set [4]: Metabolic stability in human liver microsomes after 30 mins. In kind it is ADME, Microsome. The note with it: read-out: Stability. (Microsomes from liver hold many membrane-bound enzymes, among them those of drug oxidation.)
A further data set concerns the target CYP2D6 (Homo sapiens, UniProt P10635). Description: Inhibition of CYP2D6 at 10 uM. In kind it is ADME.
For a further data set, the target named is CYP2C19 (Homo sapiens, UniProt P33261). Kind of data set: Inhibition of CYP2C19 at 10 uM. In kind it is ADME.
Data set [5] is described as follows: Cmax in po dosed rat. In kind it is ADME, organism-based. On the set-up: route oral. Particulars: in vivo.
The target of data set [6] is 11-beta-hydroxysteroid dehydrogenase 1 (Mus musculus, UniProt P50172). Kind of data set: Inhibition of mouse 11beta-HSD1 expressed in CHO cells after 3 hrs by HTRF cortisol assay. In kind it is cell-based.
Data set [7] can be described thus: Oral bioavailability in po dosed rat. In kind it is ADME, organism-based. Particulars: in vivo.
In data set [8] the target is T1, 11-beta-hydroxysteroid dehydrogenase type 2 (Homo sapiens) (UniProt P80365).
T1 sequence (whole entry): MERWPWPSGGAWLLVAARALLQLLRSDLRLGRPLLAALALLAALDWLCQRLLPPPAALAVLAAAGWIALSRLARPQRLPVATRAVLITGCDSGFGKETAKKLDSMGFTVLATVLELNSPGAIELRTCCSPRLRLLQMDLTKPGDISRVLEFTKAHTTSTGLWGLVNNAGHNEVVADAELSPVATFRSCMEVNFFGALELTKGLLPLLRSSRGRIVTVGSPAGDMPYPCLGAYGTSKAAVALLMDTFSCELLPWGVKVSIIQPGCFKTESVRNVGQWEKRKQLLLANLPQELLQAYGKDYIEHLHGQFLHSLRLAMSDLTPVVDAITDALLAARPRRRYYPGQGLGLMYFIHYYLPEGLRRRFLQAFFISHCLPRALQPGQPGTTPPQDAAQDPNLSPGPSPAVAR
Description: Inhibition of human 11beta-HSD2 expressed in HEK293 cells at 10 uM after 24 hrs by HTRF cortisol assay. In kind it is cell-based. Background: TR-FRET usually uses a lanthanide donor and a delayed reading to cut background.

Another data set addresses T2, CYP1A2 (Homo sapiens, UniProt P05177).
T2 sequence (P05177 whole entry): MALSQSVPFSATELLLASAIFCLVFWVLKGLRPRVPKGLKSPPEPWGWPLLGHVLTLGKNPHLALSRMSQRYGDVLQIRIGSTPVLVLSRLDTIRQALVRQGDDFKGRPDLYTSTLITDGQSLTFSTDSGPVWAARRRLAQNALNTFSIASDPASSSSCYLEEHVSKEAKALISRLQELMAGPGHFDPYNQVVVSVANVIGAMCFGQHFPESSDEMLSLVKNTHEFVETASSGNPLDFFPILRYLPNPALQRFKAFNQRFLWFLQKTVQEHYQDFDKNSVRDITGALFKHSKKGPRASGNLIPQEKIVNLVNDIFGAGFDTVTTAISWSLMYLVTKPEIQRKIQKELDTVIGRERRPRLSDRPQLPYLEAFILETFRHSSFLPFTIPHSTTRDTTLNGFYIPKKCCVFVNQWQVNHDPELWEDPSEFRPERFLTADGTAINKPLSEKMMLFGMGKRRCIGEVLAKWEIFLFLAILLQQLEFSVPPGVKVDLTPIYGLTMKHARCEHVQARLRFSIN
Kind of data set: Inhibition of CYP1A2 at 10 uM. In kind it is ADME.

Data set [9] has as its target 11-beta-hydroxysteroid dehydrogenase 1 (Homo sapiens, UniProt P28845). Kind of data set: Inhibition of human 11beta-HSD1 expressed in CHO cells after 3 hrs by HTRF cortisol assay. In kind it is cell-based.
The target of data set [10] is Voltage-gated inwardly rectifying potassium channel KCNH2 (Homo sapiens, UniProt Q12809). Kind of data set: Binding affinity to human ERG.
Data set [11] deals with Cynomolgus monkey. Kind of data set: In vivo inhibition of 11beta-HSD1 in cynomolgus monkey lnguinal fat pad assessed as cortisol product at 20 mg/kg, po after 2 hrs by ELISA. In kind it is functional. Particulars: Macaca fascicularis.
Data set [12] is described as follows: AUC (0 to 8 hrs) in po dosed rat. In kind it is ADME, organism-based. On the set-up: time < 8 hr, route oral. The note with it: plasma. Put shortly:
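Rats dosed orally; plasma exposure expressed as AUC over 0–8 h.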

Data set [13] relates to Mus musculus. Kind of data set: Antidiabetic activity in KKAy mouse assessed as reduction of non-fasting plasma glucose level at 100 mg/kg, po qd for 18 days relative to control. In kind it is functional. Details: scale not given: the % may be the effect or the level left. Put shortly:
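KKAy mice dosed orally at 100 mg/kg for 18 days alongside vehicle-treated controls; non-fasting blood glucose measured after 18 days; n = 7 mice/group, means ± SEM.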

Data set [14] has as its system Cynomolgus monkey. Kind of data set: In vivo inhibition of 11beta-HSD1 in cynomolgus monkey liver assessed as cortisol product at 20 mg/kg, po after 2 hrs by ELISA. In kind it is functional. The note with it: Macaca fascicularis.
In data set [15] the test system is Mus musculus. Kind of data set: Antidiabetic activity in KKAy mouse assessed as reduction of AUC of plasma glucose level at 100 mg/kg, po qd for 18 days by oral glucose tolerance test relative to control. In kind it is functional. On the set-up: scale not given: the % may be the effect or the level left.

As usually defined, the inhibition in vivo is the drop in the measured response relative to a control, in per cent. The CL/F is clearance divided by bioavailability, as obtained after extravascular dosing. Broadly, the inhibition is the share of the control response that was lost under treatment. As a reminder, the Cmax is the peak of the concentration-time curve. As usually defined, the IC50 is the concentration that inhibits the measured activity by half. A word on the bioavailability: it is dose-corrected exposure relative to a reference, in per cent. One may read the AUC(0-t) as the area under the concentration-time curve up to a stated or last time point.

Some results are limits rather than exact numbers.

Chain of 11-beta-hydroxysteroid dehydrogenase 1 (Homo sapiens, UniProt P28845) (P28845 whole entry): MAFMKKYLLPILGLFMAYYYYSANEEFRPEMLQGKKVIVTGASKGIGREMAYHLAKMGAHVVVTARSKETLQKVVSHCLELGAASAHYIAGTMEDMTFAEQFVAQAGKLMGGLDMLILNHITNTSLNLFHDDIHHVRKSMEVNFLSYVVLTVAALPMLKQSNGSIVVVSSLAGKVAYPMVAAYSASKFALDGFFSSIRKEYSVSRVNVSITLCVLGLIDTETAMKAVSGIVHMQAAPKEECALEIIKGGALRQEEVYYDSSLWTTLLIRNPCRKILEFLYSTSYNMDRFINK
Chain of 11-beta-hydroxysteroid dehydrogenase 1 (Mus musculus, UniProt P50172) (P50172 whole entry): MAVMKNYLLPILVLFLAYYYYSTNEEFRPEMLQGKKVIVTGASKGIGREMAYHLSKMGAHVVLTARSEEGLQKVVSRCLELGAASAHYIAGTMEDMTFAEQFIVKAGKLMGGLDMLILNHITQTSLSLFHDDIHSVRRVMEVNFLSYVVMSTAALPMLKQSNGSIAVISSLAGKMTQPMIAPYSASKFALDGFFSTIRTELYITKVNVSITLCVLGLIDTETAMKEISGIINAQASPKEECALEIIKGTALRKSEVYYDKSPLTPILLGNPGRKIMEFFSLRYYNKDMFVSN
Chain of CYP2C19 (P33261 whole entry): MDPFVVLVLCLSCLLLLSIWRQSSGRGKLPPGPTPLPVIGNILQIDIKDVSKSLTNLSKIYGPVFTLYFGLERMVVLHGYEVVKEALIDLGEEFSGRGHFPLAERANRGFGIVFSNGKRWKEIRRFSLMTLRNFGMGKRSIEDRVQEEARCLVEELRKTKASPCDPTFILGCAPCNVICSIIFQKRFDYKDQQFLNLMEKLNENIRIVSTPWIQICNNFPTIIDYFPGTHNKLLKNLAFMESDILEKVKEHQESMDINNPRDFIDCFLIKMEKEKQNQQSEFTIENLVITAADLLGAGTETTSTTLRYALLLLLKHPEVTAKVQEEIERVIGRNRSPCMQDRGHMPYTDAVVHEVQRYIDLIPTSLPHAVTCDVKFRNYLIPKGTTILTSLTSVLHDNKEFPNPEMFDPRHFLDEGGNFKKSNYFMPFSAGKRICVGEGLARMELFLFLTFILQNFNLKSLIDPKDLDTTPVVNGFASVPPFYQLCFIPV
Chain of CYP3A4 (P08684 whole entry): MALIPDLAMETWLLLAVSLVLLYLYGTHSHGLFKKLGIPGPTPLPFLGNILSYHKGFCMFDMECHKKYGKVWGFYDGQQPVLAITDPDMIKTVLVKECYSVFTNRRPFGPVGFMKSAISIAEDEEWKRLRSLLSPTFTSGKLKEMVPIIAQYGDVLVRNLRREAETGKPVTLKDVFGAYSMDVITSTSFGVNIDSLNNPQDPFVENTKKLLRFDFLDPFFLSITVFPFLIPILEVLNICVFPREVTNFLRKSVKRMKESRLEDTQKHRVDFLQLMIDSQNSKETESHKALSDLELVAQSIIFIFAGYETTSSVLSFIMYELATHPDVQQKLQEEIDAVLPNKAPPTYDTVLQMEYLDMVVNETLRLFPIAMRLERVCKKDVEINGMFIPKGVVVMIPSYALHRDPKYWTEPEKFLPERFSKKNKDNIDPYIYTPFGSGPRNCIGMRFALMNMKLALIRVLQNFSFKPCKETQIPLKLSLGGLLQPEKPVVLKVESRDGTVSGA
Chain of CYP2D6 (P10635 whole entry): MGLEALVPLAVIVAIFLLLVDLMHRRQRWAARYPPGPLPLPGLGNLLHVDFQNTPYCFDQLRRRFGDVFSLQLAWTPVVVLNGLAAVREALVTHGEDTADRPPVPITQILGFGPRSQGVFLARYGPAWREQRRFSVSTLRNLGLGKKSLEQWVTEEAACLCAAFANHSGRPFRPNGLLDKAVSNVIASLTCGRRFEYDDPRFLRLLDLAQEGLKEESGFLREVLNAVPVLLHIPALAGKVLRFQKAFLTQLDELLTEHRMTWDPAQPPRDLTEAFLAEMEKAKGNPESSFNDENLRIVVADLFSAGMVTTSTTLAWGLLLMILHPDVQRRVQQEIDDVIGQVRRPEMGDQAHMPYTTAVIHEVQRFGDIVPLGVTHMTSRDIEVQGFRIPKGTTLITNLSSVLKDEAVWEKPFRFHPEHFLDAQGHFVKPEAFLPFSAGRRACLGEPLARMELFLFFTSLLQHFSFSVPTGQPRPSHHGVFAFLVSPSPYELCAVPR
Chain of Voltage-gated inwardly rectifying potassium channel KCNH2 (Q12809 whole entry): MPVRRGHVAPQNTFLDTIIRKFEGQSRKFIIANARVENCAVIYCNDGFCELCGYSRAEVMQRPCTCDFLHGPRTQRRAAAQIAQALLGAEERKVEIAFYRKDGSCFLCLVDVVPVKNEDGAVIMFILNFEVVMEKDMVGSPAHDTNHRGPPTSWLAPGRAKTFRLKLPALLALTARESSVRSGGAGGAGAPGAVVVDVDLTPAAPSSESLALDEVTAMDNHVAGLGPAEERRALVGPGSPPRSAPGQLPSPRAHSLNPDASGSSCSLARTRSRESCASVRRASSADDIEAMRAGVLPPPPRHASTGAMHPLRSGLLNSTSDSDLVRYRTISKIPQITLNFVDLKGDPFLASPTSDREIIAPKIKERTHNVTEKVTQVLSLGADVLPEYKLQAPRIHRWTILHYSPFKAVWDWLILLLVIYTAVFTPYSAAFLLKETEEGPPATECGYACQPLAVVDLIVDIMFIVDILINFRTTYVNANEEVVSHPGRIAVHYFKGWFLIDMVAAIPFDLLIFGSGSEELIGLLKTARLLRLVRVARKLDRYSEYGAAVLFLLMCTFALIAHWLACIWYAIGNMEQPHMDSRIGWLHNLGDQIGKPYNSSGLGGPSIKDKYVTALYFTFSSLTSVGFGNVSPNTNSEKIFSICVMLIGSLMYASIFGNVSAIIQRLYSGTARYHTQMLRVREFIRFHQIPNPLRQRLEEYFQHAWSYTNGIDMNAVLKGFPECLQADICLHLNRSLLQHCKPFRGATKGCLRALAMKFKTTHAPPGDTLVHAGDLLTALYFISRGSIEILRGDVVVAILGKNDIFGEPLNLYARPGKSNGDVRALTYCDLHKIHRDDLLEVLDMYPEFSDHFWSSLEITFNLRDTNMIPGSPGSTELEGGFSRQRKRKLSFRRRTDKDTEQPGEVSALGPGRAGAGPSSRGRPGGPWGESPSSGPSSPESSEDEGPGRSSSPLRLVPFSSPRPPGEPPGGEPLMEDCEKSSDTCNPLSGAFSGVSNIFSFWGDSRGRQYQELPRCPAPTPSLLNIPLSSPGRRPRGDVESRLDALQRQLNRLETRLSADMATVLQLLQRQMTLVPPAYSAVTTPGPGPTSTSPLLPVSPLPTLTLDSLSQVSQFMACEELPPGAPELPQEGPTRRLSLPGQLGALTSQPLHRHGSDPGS

For `Cc1ccc(S(=O)(=O)N2CCSC2C(=O)NC2C3CC4CC2CC(C(N)=O)(C4)C3)cc1` (stereo unspecified), the inhibition in vivo at 40 mg/kg in the data set with Mus musculus [1] and in the data set on Mus musculus [3] was 51% throughout. For the same compound, in data set [2], the CL/F is 43.3 mL/min/kg. Also, the inhibition at 10 µM against CYP3A4 was 24%; on CYP2D6, 0%; against CYP2C19, 21%; on CYP1A2 it was 0%. In data set [4], the remaining at 0.5 h stood at 53%. In data set [5], this compound registered a Cmax of 650 ng/mL. Further, the concentration for half-maximal inhibition (IC50) was determined as 57 nM in data set [6] and 8 nM in [9]. For the same compound, the bioavailability in data set [7] was determined as 16%. For the same compound, in [8], the inhibition amounted to 0%.

Consider `NC(=O)C12CC3CC(C1)C(NC(=O)[C@@H]1SCCN1S(=O)(=O)c1ccccc1F)C(C3)C2` (stereo in doubt; 8g (S) (Z)), for which, in data set [9], it took 38700 nM to reach half-maximal inhibition (IC50).

In data set [6], `COc1ccc(S(=O)(=O)N2CCSC2C(=O)NC2C3CC4CC2CC(C(N)=O)(C4)C3)cc1` (stereo unspecified) came in with a concentration for half-maximal inhibition (IC50) of 171 nM.

With `NC(=O)C12CC3CC(C1)C(NC(=O)C1SCCN1S(=O)(=O)c1ccc(F)cc1)C(C3)C2` (stereo unspecified), the IC50 in data set [6] came to 27 nM.

As to `NC(=O)C12CC3CC(C1)C(NC(=O)C1SCCN1S(=O)(=O)c1ccccc1F)C(C3)C2` (stereo in doubt; 8g), the IC50 in data set [6] and in [9] was 4 nM throughout.

In [9], `NC(=O)C12CC3CC(C1)C(NC(=O)C1SCCN1S(=O)(=O)c1ccccc1F)C(C3)C2` (mixture of isomers) gave a half-inhibitory concentration (IC50) of 4 nM.

Consider `NC(=O)C12CC3CC(C1)C(NC(=O)[C@@H]1SCCN1S(=O)(=O)c1ccccc1F)C(C3)C2` (stereo in doubt; 8g (S) (E)), for which the IC50 in data set [9] worked out at 12 nM.

`NC(=O)C12CC3CC(C1)C(NC(=O)C1SCCN1S(=O)(=O)c1ccccc1F)C(C3)C2` (stereo in doubt; 8g (Z)) had an IC50 in [9] of 7950 nM.

In the case of `NC(=O)C12CC3CC(C1)C(NC(=O)C1SCCN1S(=O)(=O)c1ccccc1F)C(C3)C2` (stereo in doubt; 8g (E)) [listing 1 of 2 here], in data set [8], the inhibition came to 0%.

Regarding `NC(=O)C12CC3CC(C1)C(NC(=O)[C@H]1SCCN1S(=O)(=O)c1ccccc1F)C(C3)C2` (stereo in doubt; 8g (R) (Z)), the IC50 in data set [9] stood at 1340 nM.

Regarding `NC(=O)C12CC3CC(C1)C(NC(=O)C1SCCN1S(=O)(=O)c1ccc(Cl)c(Cl)c1)C(C3)C2` (stereo unspecified), the remaining at 0.5 h in data set [4] came to 43%. For the same compound, in [8], the inhibition was determined as 47%. In data set [9], this compound displayed an IC50 of 5 nM.

For `NC(=O)C12CC3CC(C1)C(NC(=O)C1SCCN1S(=O)(=O)c1ccccc1F)C(C3)C2` (stereo in doubt; 8g (E)) [listing 2 of 2 here], the inhibition in vivo at 40 mg/kg turned out to be 67% with Mus musculus [1] and 65% in the data set with Mus musculus [3]. This compound also had a CL/F in [2] of 48.3 mL/min/kg. The inhibition at 10 µM came to 21% against CYP3A4, 0% on CYP2D6, 25% against CYP2C19 and 0% against CYP1A2. In [4], the remaining at 0.5 h stood at 77%. Also, the results for the Activity (in data set [10]; in the data set on Mus musculus [13]; in the data set with Mus musculus [15]) were more than 100 µM, 28.2% and 18.1%, respectively. Further, the IC50 in data set [6] and in [9] was 3 nM throughout. Also, the inhibition in vivo at 20 mg/kg in the data set with Cynomolgus monkey [11] turned out to be 62%; in the data set with Cynomolgus monkey [14] it was 57%. Moreover, the AUC(0-t) at 8 h in [12] turned out to be 1110 ng·h/mL. In [7], this compound displayed a bioavailability of 32%.

In turn, `NC(=O)C12CC3CC(C1)C(NC(=O)C1SCCN1S(=O)(=O)c1ccccc1)C(C3)C2` (stereo unspecified) had an IC50 in [6] of 842 nM.

In [9], `NC(=O)C12CC3CC(C1)C(NC(=O)[C@H]1SCCN1S(=O)(=O)c1ccccc1F)C(C3)C2` (stereo in doubt; 8g (R) (E)) returned an IC50 of 2 nM.

Regarding `NC(=O)C12CC3CC(C1)C(NC(=O)C1SCCN1S(=O)(=O)c1cccc(F)c1)C(C3)C2` (stereo unspecified), the IC50 in data set [6] was determined as 76 nM.
